According to ChEMBL document CHEMBL4422612, “Small Molecule Inhibitor that Stabilizes the Autoinhibited Conformation of the Oncogenic Tyrosine Phosphatase SHP2” (J Med Chem, 2019):
Changes are numbered by the printed parent chain. The source made the active and inactive calls. No cut-off for these calls is given here.

How the values were obtained:
[1] = biological target: T1, Tyrosine-protein phosphatase non-receptor type 11 (Homo sapiens) (UniProt Q06124); test: Mixed type inhibition of human wild-type full length SHP2 assessed as substrate [Et] at 10 uM using H-Glu-Phe-pTyr-Ala-Glu-Val-Gly-Arg-Ser-Pro-Pro-Asp-Pro-Ala-Lys as substrate by Lineweaver-Burk plot analysis (reference value: 0.029 uM)
T1 sequence (whole entry): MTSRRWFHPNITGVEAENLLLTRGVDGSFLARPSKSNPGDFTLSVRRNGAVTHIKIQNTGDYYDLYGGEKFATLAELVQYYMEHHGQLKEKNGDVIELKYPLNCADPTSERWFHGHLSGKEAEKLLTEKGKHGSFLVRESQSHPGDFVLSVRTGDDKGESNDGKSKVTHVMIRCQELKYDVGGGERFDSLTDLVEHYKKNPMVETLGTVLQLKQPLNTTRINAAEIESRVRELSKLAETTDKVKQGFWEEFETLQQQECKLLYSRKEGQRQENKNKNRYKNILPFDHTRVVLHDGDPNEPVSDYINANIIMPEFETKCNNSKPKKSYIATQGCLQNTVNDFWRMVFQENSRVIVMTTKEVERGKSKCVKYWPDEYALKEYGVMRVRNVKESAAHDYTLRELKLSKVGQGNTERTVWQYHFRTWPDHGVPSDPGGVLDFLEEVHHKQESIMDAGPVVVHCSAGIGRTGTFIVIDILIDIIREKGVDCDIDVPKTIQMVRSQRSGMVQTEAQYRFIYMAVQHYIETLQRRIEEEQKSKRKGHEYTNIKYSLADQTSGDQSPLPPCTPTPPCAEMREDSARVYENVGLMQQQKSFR

[2] = biological target: T2, Tyrosine-protein phosphatase non-receptor type 11 (Mus musculus) (UniProt P35235); test: Inhibition of SHP2 in mouse Ba/F3 cells assessed as reduction in IL3-stimulated AKT phosphorylation pretreated for 4 hrs followed by IL3 stimulation and measured after 5 to 60 mins by Western blot analysis; format: cell-based
T2 sequence (whole entry): T1 sequence (whole entry) with M450V, A550V, K590R
In short: (§1)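 Ba/F3 cells starved overnight in serum- and cytokine-free RPMI1640. Treated with 20 µM compound for 4 h, then IL-3 (2 ng/mL) for the indicated times. RIPA lysates (50 µg) immunoblotted for p-Erk, p-Akt, p-Jak2 and p-Stat5, then reprobed for total proteins. Representative of three experiments.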

[3] = biological target: T2, Tyrosine-protein phosphatase non-receptor type 11 (Mus musculus); test: Inhibition of SHP2 in mouse Ba/F3 cells assessed as reduction in IL3-stimulated JAK2 phosphorylation pretreated for 4 hrs followed by IL3 stimulation and measured after 5 to 60 mins by Western blot analysis; format: cell-based; in short: as §1
[4] = tested on: T3, Tyrosine-protein phosphatase non-receptor type 11 (Mus musculus), P35235 [E76K]; test: Inhibition of PTPN11 E76K mutant in mouse embryonic fibroblasts assessed as inhibition of cell growth at 6 uM after 24 to 72 hrs by cell proliferation-based assay
T3 sequence (whole entry): T1 sequence (whole entry) with E76K, M450V, A550V, K590R
In short: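 Ptpn11 E76K/+ and Ptpn11 +/+ MEFs treated with 6 µM compound; cell number read by One Solution proliferation assay. Triplicates from one of three experiments.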

NCI-H661 = test: Induction of cell cycle arrest in human NCI-H661 cells at 10 to 20 uM after 24 hrs by propidium iodide-staining based FACS analysis; format: functional
In short: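 H661 cells treated with 0, 10 or 20 µM for 24 h; cell cycle profile by propidium iodide staining and FACS. Profiles are representative of three independent experiments.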

CCOc1cc(O)c(C(=O)/C=C/c2ccc(Cl)cc2Cl)cc1CN1CCC=C(n2c(=O)[nH]c3ccccc32)C1
Activity [1]: 0.029 µM
inhibition [2]: Dose-dependent effect
inhibition [3]: Dose-dependent effect
growth inhibition (GI) [4]: Active
Activity (NCI-H661): Active
